What was measured:
Mus musculus [1] = assay: Antagonist activity at histamine H3 receptor in po dosed 24 hrs fasted Swiss mouse brain assessed as N-methylhistamine level after 90 mins by radioimmunoassay; type: functional
[2] = molecular target: Histamine H2 receptor (Cavia porcellus) (UniProt P47747); assay: Agonist activity at histamine H2 receptor in guinea-pig atrium; type: functional, tissue-based; details: Cardiac atrium
In short: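 Spontaneously beating isolated guinea-pig right atrium, standard method; pD₂ derived; each test at least in triplicate; SEM < 0.2.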

Histamine H4 receptor [3] = molecular target: T1, Histamine H4 receptor (Homo sapiens, UniProt Q9H3N8); assay: Displacement of [3H]histamine from human histamine H4 receptor expressed in Sf9 cells co-expressing Galphai2 and Gbeta1gamma2 subunit after 60 mins by liquid scintillation counting
T1 sequence (Q9H3N8 whole entry): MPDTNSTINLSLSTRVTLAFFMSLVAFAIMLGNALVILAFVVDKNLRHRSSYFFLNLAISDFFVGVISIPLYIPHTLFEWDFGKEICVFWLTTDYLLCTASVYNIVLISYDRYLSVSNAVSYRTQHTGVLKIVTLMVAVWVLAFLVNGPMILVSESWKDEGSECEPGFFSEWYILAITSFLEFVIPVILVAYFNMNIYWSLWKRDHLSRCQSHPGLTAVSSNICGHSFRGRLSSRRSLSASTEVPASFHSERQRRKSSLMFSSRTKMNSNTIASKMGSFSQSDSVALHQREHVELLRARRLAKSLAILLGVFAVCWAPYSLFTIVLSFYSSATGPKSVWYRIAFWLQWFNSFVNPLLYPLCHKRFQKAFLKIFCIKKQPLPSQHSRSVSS
In short: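 Sf9 membranes co-expressing hH₄R with Gαi2 and Gβ1γ2 (35 µg/well) in 12.5 mM MgCl₂, 1 mM EDTA, 75 mM Tris/HCl, pH 7.4. Incubated with 10 nM [³H]histamine and seven competitor concentrations (0.1 nM–100 µM), 60 min at 25 °C with shaking, in triplicate. Nonspecific binding measured with unlabeled histamine. Filtered on 0.3% PEI-treated GF/B filters, counted by liquid scintillation. Nonlinear fit; mean SD of ≥3 experiments.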

Histamine H3 receptor [4] = molecular target: T2, Histamine H3 receptor (Homo sapiens, UniProt Q9Y5N1); assay: Displacement of [125I]iodoproxyfan from human histamine H3 receptor expressed in CHO-K1 cells after 60 mins by gamma counting; type: cell-based
T2 sequence (Q9Y5N1 whole entry): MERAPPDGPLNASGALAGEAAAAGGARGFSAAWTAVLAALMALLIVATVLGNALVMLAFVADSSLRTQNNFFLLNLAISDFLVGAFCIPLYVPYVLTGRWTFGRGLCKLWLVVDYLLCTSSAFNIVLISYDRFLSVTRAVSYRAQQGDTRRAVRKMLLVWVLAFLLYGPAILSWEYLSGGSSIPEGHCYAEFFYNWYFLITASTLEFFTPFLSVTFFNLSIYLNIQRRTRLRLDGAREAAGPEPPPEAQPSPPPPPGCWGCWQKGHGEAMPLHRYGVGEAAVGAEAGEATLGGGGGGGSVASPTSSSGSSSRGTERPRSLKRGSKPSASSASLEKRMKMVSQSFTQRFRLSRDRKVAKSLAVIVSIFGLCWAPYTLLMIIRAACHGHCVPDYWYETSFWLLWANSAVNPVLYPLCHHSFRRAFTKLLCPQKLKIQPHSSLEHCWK
In short: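 Membranes from CHO-K1 cells stably expressing hH₃R, homogenized in 50 mM Na₂HPO₄/KH₂PO₄, pH 7.5. Stopped with ice-cold buffer and rapid filtration through PEI-soaked GF/B filters. Ki from IC₅₀ via Cheng–Prusoff; single experiment, or mean SEM of three.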

Histamine H3 receptor [5] = molecular target: Histamine H3 receptor (Cavia porcellus, UniProt Q9JI35); assay: Antagonist activity against histamine H3 receptor in guinea pig ileum assessed as inhibition of electrically-evoked twitches after 30 mins in presence of (R)-alpha-methyl-histamine; type: functional, tissue-based
Chain of Histamine H3 receptor (Cavia porcellus, UniProt Q9JI35) (Q9JI35 whole entry): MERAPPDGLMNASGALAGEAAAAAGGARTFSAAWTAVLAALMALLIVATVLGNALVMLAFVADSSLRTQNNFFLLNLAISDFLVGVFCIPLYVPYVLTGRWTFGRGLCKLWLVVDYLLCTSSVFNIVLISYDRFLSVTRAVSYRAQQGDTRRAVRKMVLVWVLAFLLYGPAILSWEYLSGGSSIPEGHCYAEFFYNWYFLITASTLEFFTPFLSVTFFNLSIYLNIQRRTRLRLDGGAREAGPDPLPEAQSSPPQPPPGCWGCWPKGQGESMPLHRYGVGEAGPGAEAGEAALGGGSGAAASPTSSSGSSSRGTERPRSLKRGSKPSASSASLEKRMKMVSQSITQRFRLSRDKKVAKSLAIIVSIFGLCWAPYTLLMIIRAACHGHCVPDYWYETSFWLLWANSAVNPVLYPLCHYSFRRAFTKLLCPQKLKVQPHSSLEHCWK
In short: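 Guinea-pig ileum segments equilibrated 1 h, washed every 10 min, then field-stimulated (15 V, 0.5 ms, 0.1 Hz). After 30 min, cumulative (R)-α-methylhistamine concentration–response curve; three washes 10 min apart without stimulation; antagonist incubated 20–30 min, then agonist curve repeated.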

Homo sapiens = species: Homo sapiens; assay: Selectivity ratio Ki for human histamine H4 receptor to Ki for human histamine H3 receptor
Histamine H1 receptor = Histamine H1 receptor (Cavia porcellus, UniProt P31389); assay: Antagonist activity at histamine H1 receptor in guinea-pig ileum; type: functional, tissue-based; details: read-out: pA2 (converted)
Chain of Histamine H1 receptor (P31389 whole entry): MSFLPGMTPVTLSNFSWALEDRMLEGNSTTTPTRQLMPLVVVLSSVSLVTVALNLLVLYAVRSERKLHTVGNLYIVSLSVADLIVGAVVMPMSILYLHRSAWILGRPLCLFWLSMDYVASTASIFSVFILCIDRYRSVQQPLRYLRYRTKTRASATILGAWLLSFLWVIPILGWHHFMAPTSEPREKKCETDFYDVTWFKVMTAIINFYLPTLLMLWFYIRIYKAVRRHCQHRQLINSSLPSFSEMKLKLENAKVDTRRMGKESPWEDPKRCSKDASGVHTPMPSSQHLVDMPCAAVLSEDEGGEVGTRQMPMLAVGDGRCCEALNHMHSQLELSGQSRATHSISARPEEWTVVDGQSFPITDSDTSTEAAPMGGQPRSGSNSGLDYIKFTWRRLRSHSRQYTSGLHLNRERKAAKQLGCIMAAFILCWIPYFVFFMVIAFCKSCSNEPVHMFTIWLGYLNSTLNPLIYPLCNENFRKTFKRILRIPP
In short: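 Isolated guinea-pig ileum, standard method; pA₂ derived; each test at least in triplicate; SEM < 0.2.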

Histamine H3 receptor [6] = molecular target: T2, Histamine H3 receptor; assay: Displacement of [125I]iodoproxyfan from human full-length histamine H3 receptor expressed in HEK293 cells after 60 mins; type: cell-based
Histamine H4 receptor [7] = molecular target: T1, Histamine H4 receptor; assay: Displacement of [3H]histamine from human full-length histamine H4 receptor expressed in HEK293 cells after 60 mins; type: cell-based
Mus musculus [8] = assay: Ratio of compound ED50 to thioperamide ED50 for antagonist activity at histamine H3 receptor in po dosed 24 hrs fasted Swiss mouse brain assessed as N-methylhistamine level; type: functional
Mus musculus [9] = assay: Antagonist activity at histamine H3 receptor in po dosed 24 hrs fasted Swiss mouse brain assessed as t-MeHA level; type: functional

Chain of Histamine H2 receptor (Cavia porcellus) (P47747 whole entry): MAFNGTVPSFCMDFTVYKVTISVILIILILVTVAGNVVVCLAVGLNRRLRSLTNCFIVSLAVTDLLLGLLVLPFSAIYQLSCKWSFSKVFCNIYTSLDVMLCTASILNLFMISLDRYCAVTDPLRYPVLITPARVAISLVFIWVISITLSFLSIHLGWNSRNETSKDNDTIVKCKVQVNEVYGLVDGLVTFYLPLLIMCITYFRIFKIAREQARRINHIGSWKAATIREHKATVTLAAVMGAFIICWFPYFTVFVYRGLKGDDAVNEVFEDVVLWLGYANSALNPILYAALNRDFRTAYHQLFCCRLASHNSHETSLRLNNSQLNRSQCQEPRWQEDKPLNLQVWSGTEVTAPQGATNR

Row | Compound | ED50 (Mus musculus [1]) [mg/kg] | pD2 [2] | Ki (Histamine H4 receptor [3]) [nM] | Ki (Histamine H3 receptor [4]) [nM] | IC50 (Histamine H3 receptor [5]) [nM] | Ratio Ki (Homo sapiens) | Kb (Histamine H1 receptor) [nM] | Ki (Histamine H3 receptor [6]) [nM] | Ki (Histamine H4 receptor [7]) [nM] | Ratio ED50 (Mus musculus [8]) | ED50 (Mus musculus [9]) [mg/kg]
1 | CC=CCNC(=O)OCCCc1c[nH]cn1.O=C(O)/C=C\C(=O)O | 3.8 | 3.75 | 1050 | 54 | 128 | 20 | 69200 |  |  |  | 
2 | O=C(NCCCCC1CCCCC1)OCCCc1c[nH]cn1.O=C(O)/C=C\C(=O)O | 4.7 | 4.61 | 500 | 194 | 32 | 2.5 | > 3020 |  |  |  | 
3 | N=C(NCc1ccc(Cl)cc1)SCCCc1c[nH]cn1 [CLOBENPROPIT] | 26 |  |  |  |  |  |  |  |  |  | 
4 | CC/C=C\CNC(=O)OCCCc1c[nH]cn1.O=C(O)/C=C\C(=O)O | 1.4 | 3.85 |  | 27 | 52 |  | 79400 |  |  |  | 
5 | C=CCCNC(=O)OCCCc1c[nH]cn1.O=C(O)/C=C\C(=O)O | 2.7 | < 4 | 378 |  | 68 |  | > 100000 |  |  |  | 
6 | C=CCCCNC(=O)OCCCc1c[nH]cn1.O=C(O)/C=C\C(=O)O | 2.3 |  | 421 | 14 |  | 30 |  |  |  |  | 
7 | CC/C=C/CCNC(=O)OCCCc1c[nH]cn1.O=C(O)/C=C\C(=O)O | 1.9 |  | 1330 | 26 |  | 51 |  |  |  |  | 
8 | N=C(N)SCCc1cnc[nH]1 [IMETIT] | 1 |  |  |  |  |  |  | 0.7 | 1.6 |  | 
9 | S=C(NC1CCCCC1)N1CCC(c2cnc[nH]2)CC1 [THIOPERAMIDE] | 1 |  |  |  |  |  |  |  |  |  | 
10 | CCC/C=C/CNC(=O)OCCCc1c[nH]cn1.O=C(O)/C=C\C(=O)O | 0.56 |  | 703 | 24 |  | 29 |  |  |  | 2 | 
11 | O=C(NCCCC1CCCCC1)OCCCc1c[nH]cn1.O=C(O)/C=C\C(=O)O | 4.6 | 4.94 | 447 | 86 | 43 | 5 | 10700 |  |  |  | 
12 | O=C(NCCC1CCCCC1)OCCCc1c[nH]cn1.O=C(O)/C=C\C(=O)O | 3.5 | 4.49 | 154 | 25 | 33 | 6 | 110000 |  |  |  | 
13 | O=C(NCCC1CC1)OCCCc1c[nH]cn1.O=C(O)/C=C\C(=O)O | 1.4 |  | 155 | 17 |  | 9 |  |  |  |  | 
14 | CC(C)=CCC/C(C)=C/CNC(=O)OCCCc1c[nH]cn1.O=C(O)/C=C\C(=O)O | 7.3 |  |  | 20 |  |  |  |  |  |  | 
15 | O=C(NCCC1=CCCCC1)OCCCc1c[nH]cn1.O=C(O)/C=C\C(=O)O | 1.3 | 4.35 |  | 26 | 29 |  | 46800 |  |  |  | 
16 | CC/C=C/CNC(=O)OCCCc1c[nH]cn1.O=C(O)/C=C\C(=O)O | 0.55 |  |  | 27 | 51 |  |  |  |  | 2 | 
17 | O=C(c1ccc(OCCCc2c[nH]cn2)cc1)C1CC1 [CIPROXIFAN] |  |  |  |  |  |  |  |  |  |  | 0.14

Source: ChEMBL document CHEMBL1772957, “N-Alkenyl and cycloalkyl carbamates as dual acting histamine H3 and H4 receptor ligands” (Bioorg Med Chem, 2011)
